In one data set the target is Cannabinoid receptor 2 (Homo sapiens, UniProt P34972). The data set is described as follows: Displacement of [3H]CP55940 from human CB2 receptor expressed in CHOK1 cells after 1 hr by liquid scintillation counting analysis. The format is cell-based, CHO-K1. The method, boiled down:
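Membranes from butyrate-treated (5 mM, 24 h) CHO-K1 cells stably expressing human CB2, incubated with 0.3 nM [3H]CP55940 and increasing ligand concentrations, 60 min, 30 °C, pH 7.4 Tris buffer with 0.1% fatty acid-free BSA and 1% DMSO; nonspecific binding with 10 μM CP55940; filtration, scintillation counting; tested in triplicate.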
(In a radioligand displacement assay an active substance lowers the binding of a labelled ligand.)

The target in the next data set is Cannabinoid receptor 1 (Homo sapiens, UniProt P21554). The data set is described as follows: Displacement of [3H]CP55940 from human CB1 receptor expressed in CHOK1 cells after 1 hr by liquid scintillation counting analysis. It counts as cell-based, CHO-K1.
The subject of another data set is Liver microsome. The data set is described as follows: Clearance in rat liver microsomes at 2 uM by LC-MS/MS analysis. The format is ADME. The method, boiled down: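 Rat liver microsomes at 0.5 mg/mL were incubated with 2 μM compound (final) and an NADPH-regenerating system. Aliquots were taken at 1, 3, 6, 9, 15, 25, 35 and 45 min and quenched in acetonitrile containing internal standard. Depletion was measured by LC-MS/MS. Clmic = −slope × 1000 / protein concentration (mg/mL), not corrected for microsomal protein binding.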
On the technique in general: Microsomes from liver hold many membrane-bound enzymes, among them those of drug oxidation.

Chain of Cannabinoid receptor 2 (P34972 whole entry): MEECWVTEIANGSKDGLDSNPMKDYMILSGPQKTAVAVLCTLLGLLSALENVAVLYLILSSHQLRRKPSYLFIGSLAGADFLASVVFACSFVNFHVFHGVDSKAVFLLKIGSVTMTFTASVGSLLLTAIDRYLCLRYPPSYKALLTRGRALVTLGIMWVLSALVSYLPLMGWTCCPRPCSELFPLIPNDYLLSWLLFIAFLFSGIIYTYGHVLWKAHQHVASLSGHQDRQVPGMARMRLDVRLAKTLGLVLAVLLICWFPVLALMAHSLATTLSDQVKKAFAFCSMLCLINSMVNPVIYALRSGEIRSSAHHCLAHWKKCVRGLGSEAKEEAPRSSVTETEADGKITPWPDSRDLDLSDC
Chain of Cannabinoid receptor 1 (P21554 whole entry): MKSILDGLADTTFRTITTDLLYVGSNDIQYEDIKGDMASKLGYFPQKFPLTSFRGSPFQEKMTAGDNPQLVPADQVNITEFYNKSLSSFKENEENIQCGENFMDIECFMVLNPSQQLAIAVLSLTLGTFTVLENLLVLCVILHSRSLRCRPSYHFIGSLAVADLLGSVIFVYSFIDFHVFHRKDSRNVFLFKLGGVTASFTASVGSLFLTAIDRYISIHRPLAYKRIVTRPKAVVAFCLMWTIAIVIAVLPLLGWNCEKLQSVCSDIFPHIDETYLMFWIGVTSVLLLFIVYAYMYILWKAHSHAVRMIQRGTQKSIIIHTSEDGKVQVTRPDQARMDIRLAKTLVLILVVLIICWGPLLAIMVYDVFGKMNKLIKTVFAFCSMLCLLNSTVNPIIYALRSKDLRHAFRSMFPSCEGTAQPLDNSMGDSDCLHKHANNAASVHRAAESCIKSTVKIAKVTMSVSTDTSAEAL

In general, Ki refers to the dissociation constant of the complex between target and ligand, obtained from inhibition or displacement. Read a high Ki as lower affinity. For `COc1ccc(-c2cc(C(=O)N[C@@H]3CCCC[C@H]3O)cnc2OCC2CC2)cc1`, the results for the Ki on Cannabinoid receptor 2 and at Cannabinoid receptor 1 were greater than 10000 nM and 66.4 nM, respectively.

On to `O=C(N[C@H]1CCCC[C@@H]1O)c1cnc(OCC2CC2)c(-c2ccc(Cl)cc2)c1`, for which the values for the Ki on Cannabinoid receptor 2 and at Cannabinoid receptor 1 were 2640 nM and 247 nM, respectively.

For `O=C(N[C@@H]1CCCC[C@H]1O)c1cnc(OC2CCC2)c(-c2ccc(Cl)cc2)c1`, the Ki on Cannabinoid receptor 2 was greater than 10000 nM; on Cannabinoid receptor 1, 208 nM. In the data set on Liver microsome, this molecule showed a CLH of 210 µL/min/mg.

With `O=C(O)c1ccc(-c2cc(C(=O)N[C@@H]3CCCC[C@H]3O)cnc2OCC2CC2)cc1`, the inhibitory constant (Ki) at Cannabinoid receptor 2 and on Cannabinoid receptor 1 was greater than 10000 nM in each case.

For `O=C(N[C@@H]1CCCC[C@H]1O)c1cc(-c2ccc(Cl)cc2)c(OCC2CC2)nn1`, the Ki on Cannabinoid receptor 2 was greater than 3000 nM; at Cannabinoid receptor 1 it was greater than 5000 nM.

Regarding `NS(=O)(=O)c1ccc(-c2cc(C(=O)N[C@@H]3CCCC[C@H]3O)cnc2OCC2CC2)cc1`, the Ki on Cannabinoid receptor 2 and on Cannabinoid receptor 1 was greater than 10000 nM throughout.

For the molecule `O=C(N[C@@H]1CCCC[C@H]1O)c1cnc(OCC2CC2)c(-c2ccc(Cl)cc2Cl)c1`, the inhibition constant (Ki) on Cannabinoid receptor 2 was greater than 5000 nM; at Cannabinoid receptor 1, 122 nM.

For the molecule `O=C(N[C@@H]1CCCC[C@H]1O)c1cnc(OCc2ccncc2)c(-c2ccc(Cl)cc2)c1`, the Ki is greater than 10000 nM on Cannabinoid receptor 2 and 58.7 nM at Cannabinoid receptor 1. Also, the CLH in the data set with Liver microsome came to 118 µL/min/mg.

Turning to `O=C(N[C@@H]1CCCC[C@H]1O)c1cnc(OCC2CC2)c(-c2cccc(Cl)c2)c1`, the inhibition constant (Ki) on Cannabinoid receptor 2 was greater than 5000 nM; on Cannabinoid receptor 1, 129 nM.

Consider `O=C(N[C@@H]1CCCC[C@H]1O)c1cnc(OCC2CC2)c(-c2ccc(F)cc2)c1`, for which the Ki was greater than 10000 nM at Cannabinoid receptor 2 and 42.8 nM on Cannabinoid receptor 1. The molecule also registered a CLH with Liver microsome of 37 µL/min/mg.

One may read the IC50 as the concentration that inhibits the measured activity by half. High values mean lower potency, low ones higher potency. Turning to `Cc1c(C(=O)N[C@@H]2CCCC[C@H]2O)cc(-c2cc(C(F)(F)F)ccc2Cl)n1CC1CCCCC1`, the half-maximal inhibitory concentration (IC50) at Cannabinoid receptor 2 was greater than 5000 nM; at Cannabinoid receptor 1, 9.5 nM. The molecule further had a CLH in the data set on Liver microsome of 1323 µL/min/mg.

With `O=C(N[C@@H]1CCCC[C@H]1O)c1cnc(CCC2CC2)c(-c2ccc(Cl)cc2)c1`, the results for the Ki at Cannabinoid receptor 2 and on Cannabinoid receptor 1 were greater than 10000 nM and 16.7 nM, respectively. In addition, the CLH in the data set on Liver microsome was found to be 1503 µL/min/mg.

On to `O=C(N[C@@H]1CCCC[C@H]1O)c1cnc(OCC(F)(F)F)c(-c2ccc(Cl)cc2)c1`, for which the Ki on Cannabinoid receptor 2 was greater than 7000 nM; at Cannabinoid receptor 1 it was 12.4 nM. Also, the CLH in the data set on Liver microsome was 23 µL/min/mg.

Turning to `O=C(N[C@@H]1CCCC[C@H]1O)c1ccc(OCC2CC2)c(-c2ccc(Cl)cc2)n1`, the Ki amounted to 863 nM at Cannabinoid receptor 2 and 1830 nM at Cannabinoid receptor 1.

As to `O=C(N[C@@H]1CCCC[C@H]1O)c1cnc(OCc2ccccc2)c(-c2ccc(Cl)cc2)c1`, the inhibition constant (Ki) is greater than 10000 nM at Cannabinoid receptor 2 and 40.2 nM on Cannabinoid receptor 1. Also, in the data set with Liver microsome, the CLH was found to be 20 µL/min/mg.

As to `O=C(NN1CCCCC1)c1cnc(OCC2CC2)c(-c2ccc(Cl)cc2)c1`, the Ki at Cannabinoid receptor 2 is greater than 10000 nM; on Cannabinoid receptor 1, 563 nM.

As to `O=C(N[C@@H]1CCCC[C@H]1O)c1cnc(OC2CCCCC2)c(-c2ccc(Cl)cc2)c1`, the inhibitory constant (Ki) at Cannabinoid receptor 2 is greater than 10000 nM; on Cannabinoid receptor 1, 3030 nM. The same molecule registered a CLH in the data set on Liver microsome of 662 µL/min/mg.

Consider `O=C(N[C@@H]1CCCC[C@H]1O)c1cnc(OCC2CC2)c(-c2ccc(OC(F)(F)F)cc2)c1`, for which the inhibition constant (Ki) on Cannabinoid receptor 2 was greater than 10000 nM; on Cannabinoid receptor 1, 23.6 nM. In the data set with Liver microsome, this molecule came in with a CLH of 0 µL/min/mg.

On to `O=C(N[C@@H]1CCCC[C@H]1O)c1cnc(OCC2CC2)c(-c2ccccc2Cl)c1`, for which the inhibitory constant (Ki) on Cannabinoid receptor 2 was greater than 10000 nM; on Cannabinoid receptor 1, 190 nM.

On to `O=C(N[C@@H]1CCCC[C@H]1O)c1cnc(OCc2cccnc2)c(-c2ccc(Cl)cc2)c1`, for which the Ki was greater than 10000 nM on Cannabinoid receptor 2 and 23.5 nM on Cannabinoid receptor 1. Moreover, the CLH with Liver microsome was found to be 374 µL/min/mg.

For `O=C(N[C@@H]1CCCC[C@@H]1O)c1cnc(OCC2CC2)c(-c2ccc(Cl)cc2)c1`, the inhibition constant Ki was greater than 5000 nM on Cannabinoid receptor 2 and 186 nM at Cannabinoid receptor 1. The molecule also gave a CLH in the data set on Liver microsome of 163 µL/min/mg.

As to `C[C@](O)(CNC(=O)c1cnc(OCC2CC2)c(-c2ccc(Cl)cc2)c1)C1CC1`, the Ki on Cannabinoid receptor 2 was greater than 10000 nM; on Cannabinoid receptor 1 it was 34.3 nM. Besides, in the data set on Liver microsome, the CLH is 2.4 µL/min/mg.

In the case of `O=C(N[C@@H]1CCCC[C@H]1O)c1cnc(OCC2CC2)c(-c2ccc(Cl)cc2)n1`, the inhibition constant (Ki) stood at 801 nM at Cannabinoid receptor 2 and 25.8 nM at Cannabinoid receptor 1.

As for `O=C(N[C@H]1CCCC[C@H]1O)c1cnc(OCC2CC2)c(-c2ccc(Cl)cc2)c1`, the results for the Ki on Cannabinoid receptor 2 and at Cannabinoid receptor 1 were greater than 7000 nM and 104 nM, respectively. Moreover, the CLH with Liver microsome turned out to be 111 µL/min/mg.

Consider `O=C(N[C@@H]1CCCC[C@H]1O)c1cnc(OCC2CC2)c(-c2ccc(C(F)(F)F)cc2)c1`, for which the figures for the inhibitory constant (Ki) on Cannabinoid receptor 2 and at Cannabinoid receptor 1 were greater than 10000 nM and 18.5 nM, respectively.

Consider `O=C(N[C@@H]1CCCC[C@H]1O)c1cnc(OCC2CC2)c(-c2cc(C(F)(F)F)ccc2Cl)c1`, for which the figures for the inhibitory constant (Ki) on Cannabinoid receptor 2 and on Cannabinoid receptor 1 were 2080 nM and 67.7 nM, respectively. The molecule further yielded a CLH with Liver microsome of 59 µL/min/mg.

Turning to `O=C(N[C@@H]1CCCC[C@H]1O)c1cnc(OCc2ccccn2)c(-c2ccc(Cl)cc2)c1`, the results for the Ki at Cannabinoid receptor 2 and at Cannabinoid receptor 1 were greater than 10000 nM and 139 nM, respectively. Moreover, the CLH in the data set on Liver microsome stood at 44 µL/min/mg.

Take `O=C(N[C@@H]1CCCC[C@H]1O)c1cnc(Oc2ccccc2)c(-c2ccc(Cl)cc2)c1`: the Ki on Cannabinoid receptor 2 is greater than 10000 nM; on Cannabinoid receptor 1, 1660 nM. The same molecule registered a CLH in the data set on Liver microsome of 353 µL/min/mg.

Regarding `N#Cc1ccc(-c2cc(C(=O)N[C@@H]3CCCC[C@H]3O)cnc2OCC2CC2)cc1`, the Ki at Cannabinoid receptor 2 is greater than 10000 nM; at Cannabinoid receptor 1, 23.6 nM.

As for `O=C(N[C@@H]1CCCC[C@H]1O)c1cnc(OC2CCCC2)c(-c2cc(C(F)(F)F)ccc2Cl)c1`, the IC50 at Cannabinoid receptor 2 worked out at 2390 nM; on Cannabinoid receptor 1, 395 nM. Moreover, in the data set on Liver microsome, the CLH is 367 µL/min/mg.

For the molecule `Cc1cc(COc2ncc(C(=O)N[C@@H]3CCCC[C@H]3O)cc2-c2ccc(Cl)cc2)on1`, the values for the inhibition constant Ki on Cannabinoid receptor 2 and at Cannabinoid receptor 1 were greater than 10000 nM and 10.6 nM, respectively. In the data set with Liver microsome, the CLH was 151 µL/min/mg.

As to `CN(CC1CC1)c1ncc(C(=O)N[C@@H]2CCCC[C@H]2O)cc1-c1ccc(Cl)cc1`, the inhibition constant (Ki) on Cannabinoid receptor 2 is greater than 10000 nM; at Cannabinoid receptor 1, 51.1 nM. Moreover, the CLH with Liver microsome worked out at 1730 µL/min/mg.

As to `O=C(N[C@@H]1CCCC[C@H]1O)c1cc(-c2ccc(Cl)cc2)c(OCC2CC2)cn1`, the inhibition constant Ki at Cannabinoid receptor 2 was 1530 nM; on Cannabinoid receptor 1, greater than 7000 nM.

With `NC(=O)c1ccc(-c2cc(C(=O)N[C@@H]3CCCC[C@H]3O)cnc2OCC2CC2)cc1`, the inhibition constant (Ki) at Cannabinoid receptor 2 was greater than 10000 nM; at Cannabinoid receptor 1, greater than 8000 nM.

For the molecule `CC(C)Oc1ncc(C(=O)N[C@@H]2CCCC[C@H]2O)cc1-c1ccc(Cl)cc1`, the figures for the inhibitory constant (Ki) at Cannabinoid receptor 2 and at Cannabinoid receptor 1 were greater than 10000 nM and 1070 nM, respectively.

With `CS(=O)(=O)Nc1ccc(-c2cc(C(=O)N[C@@H]3CCCC[C@H]3O)cnc2OCC2CC2)cc1`, the Ki at Cannabinoid receptor 2 is greater than 10000 nM; on Cannabinoid receptor 1 it was 1900 nM.

Take `O=C(N[C@@H]1CCCC[C@H]1O)c1cnc(OCC2CC2)c(-c2ccc(Cl)c(Cl)c2)c1`: the inhibition constant Ki was 1260 nM at Cannabinoid receptor 2 and 305 nM on Cannabinoid receptor 1.

For the molecule `CCCCOc1ncc(C(=O)N[C@@H]2CCCC[C@H]2O)cc1-c1ccc(Cl)cc1`, the inhibition constant Ki on Cannabinoid receptor 2 was greater than 10000 nM; at Cannabinoid receptor 1, 43.8 nM. This molecule also showed a CLH with Liver microsome of 101 µL/min/mg.

Consider `O=C(N[C@@H]1CCCC[C@H]1O)c1cnc(OC2CCCC2)c(-c2ccc(Cl)cc2)c1`, for which the Ki at Cannabinoid receptor 2 is greater than 10000 nM; on Cannabinoid receptor 1 it was 374 nM.

The values are drawn from ChEMBL document CHEMBL3108674, “6-Alkoxy-5-aryl-3-pyridinecarboxamides, a new series of bioavailable cannabinoid receptor type 1 (CB1) antagonists including peripherally selective compounds” (J Med Chem, 2013).
